RGS16-Gao HTS = regulators of human RGS16-Galphao interaction; bead-based flow cytometry RGS16-Galphao binding, fluorescence; actives lie on both sides; binding response (% of control), % at 10 µM; 0.38% of 220,000 active; AID 1441;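 further: Galphao activated by GDP with aluminum fluoride before binding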
ABCG2 inh = inhibitors of human ABCG2 transporter, ABCB1 counter-screen. Q9UNQ0. IgMXP3 cells, JC-1 efflux, flow cytometry. inhibition, % at 6.6 µM. 0.1% of 190,000 active. AID 1325;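 active means inhibition above 80%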
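System: two drug-resistant human cell lines, ABCG2 and ABCB1; controls: nicardipine high and DMSO low controls; times: 10 min exposure at 25 °C with rotation, no wash; detection: flow cytometry of retained JC-1 fluorescence; read-out basis: percent efflux inhibition, scaled nicardipine 100% to DMSO 0%; doses: one concentration, 6.6 µM final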
RGS8-Gao reg = regulators of human RGS8-Galphao interaction; P09471; multiplexed bead flow cytometry, RGS8-Galphao binding; actives lie on both sides; response (percent of control binding), % at 10 µM; 0.34% of 220,000 active; AID 1423; in the data active means response below about 60% or above about 140%; inactive means in between;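 further: Galphao activated as the GDP aluminium fluoride complex binding bead-coupled RGS8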
RGS7-Gao = modulates binding of RGS7 to human Galphao. P09471. Multiplexed bead flow cytometry; actives lie on both sides. binding response (% of control), % at 10 µM. 0.35% of 220,000 active; in the data active means binding response below about 49% or above about 150%; inconclusive means no clear call, values can overlap the other calls; inactive means in between;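 further: fluorescent Galphao held in activated GDP-AlF4 state binding bead-coupled RGS7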
ABCB1 inh = blocks JC-1 efflux by human ABCB1 transporter; CCRF-Adr cells, flow cytometry; inhibition, % at 6.6 µM; 0.067% of 190,000 active; AID 1326; in the data active means inhibition above about 40%;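 further: higher value means more JC-1 retained so stronger ABCB1 efflux block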
RGS4-Gao reg = human RGS4-Galphao interaction regulation; Multiplexed bead flow cytometry, RGS4-Galphao binding; actives lie on both sides; P09471; 0.33% of 220,000 active; AID 1415; binding response (% of control), % at 10 µM; in the data active means binding response below about 49% or above about 150%; inactive means in between;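 further: fluorescent Galphao activated with aluminum fluoride binding bead-coupled RGS4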
RGS4-Gao HTS = modulates binding between human RGS4 and Galphao | RGS4–Galpha-o binding response, % at 10 µM | shares compounds with RGS16-Gao HTS | multiplexed bead flow cytometry, RGS–Galpha-o binding | 99% of 1,600 active;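 further: fluorescently labeled Galpha-o bound to GDP with aluminium fluoride binding biotinylated RGS beads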
Avidin counter = biotin-avidin bead binding disruption counter-screen; 1,700 tested, under 10 active; inhibition, % at 10 µM; shares compounds with RGS16-Gao HTS; streptavidin beads, fluorescein-biotin binding, flow cytometry;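 active means inhibition above 50%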;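 further: median green fluorescence of gated singlet beads compared with DMSO control wells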
RGS8-Gao confirm = RGS8-Galphao interaction regulation, single point confirmation; shares compounds with RGS16-Gao HTS; 3% of 1,700 active; binding response (% of control), % at 10 µM; AID 1836; bead-based flow cytometry RGS8-Galphao binding, fluorescence; actives lie on both sides; in the data active means binding response below about 72% or above about 130%; inactive means in between;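 further: Galphao activated as GDP AlF4 complex before binding bead RGS8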
RGS7-Gao single = RGS7-Galphao interaction regulation, single point confirmation; shares compounds with RGS16-Gao HTS; bead-based flow cytometry RGS7-Galphao binding; actives lie on both sides; response (percent of control binding), % at 10 µM; 7.8% of 1,700 active; AID 1837; in the data active means response below about 75% or above about 130%; inactive means in between;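 further: fluorescent Galphao activated with GDP and aluminum fluoride binding bead-coupled RGS7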
RGS16-Gao single = RGS16-Galphao interaction regulation, single point confirmation. shares compounds with RGS16-Gao HTS. bead-based flow cytometry, RGS16-Galphao binding; actives lie on both sides. response (% of control binding), % at 10 µM. 4% of 1,700 active; in the data active means response below about 74% or above about 130%; inactive means in between;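 further: Galphao activated as the GDP aluminium fluoride complex binding bead-coupled RGS16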
RGS4-Gao confirm = confirmation of regulators of human RGS4-Galphao interaction; 4% of 1,700 active; binding response (% of control), % at 10 µM; RGS4-Galphao binding, multiplexed bead flow cytometry; actives lie on both sides; shares compounds with RGS16-Gao HTS; in the data active means binding response below about 74% or above about 130%; inactive means in between
RGS19-Gao conf = confirmation of regulators of human RGS19-Galphao interaction | shares compounds with RGS16-Gao HTS | bead-based flow cytometry RGS19-Galphao binding; actives lie on both sides | response (percent of control binding), % at 10 µM | 5% of 1,700 active | AID 1841; in the data active means response below about 50% or above about 160%; inactive means in between
Of the large screens only hits and unclear results are named; the others gave an inactive call (follow-up assays come after a bar, where shown); [ ] = another dose, or the depositor's remark. Only some compounds are listed: those with a hit (about 0.9% of all), similar ones and a draw of the others. Unless noted, how the calls were made is not given here.

Cc1ccccc1/C=N/n1c(-c2cc(-c3ccccc3)n[nH]2)n[nH]c1=S	RGS8-Gao reg 41, RGS7-Gao inconclusive, RGS4-Gao reg 37 (no result: ABCG2 inh, ABCB1 inh) | Avidin counter inactive | RGS8-Gao confirm inactive | RGS7-Gao single inactive | RGS16-Gao single inactive | RGS4-Gao confirm inactive | RGS19-Gao conf inactive
Cc1nnc(SCC(=O)NC(=O)NCc2ccco2)s1	RGS7-Gao inconclusive
O=C(OCC(=O)N1CCc2ccccc21)c1ccccc1	none
O=C(NC1(C(F)(F)F)NC(=O)N(Cc2cccnc2)C1=O)c1ccccc1 (configuration not stated)	RGS8-Gao reg 52, RGS7-Gao 42, RGS4-Gao reg 46 | Avidin counter inactive | RGS8-Gao confirm inactive | RGS7-Gao single inactive | RGS16-Gao single inactive | RGS4-Gao confirm inactive | RGS19-Gao conf inactive
O=C(C1CCN(S(=O)(=O)c2cccc3cccnc23)CC1)N1CCN(c2ccccc2)CC1	none
NC(=NC1CCCCC1)c1ccc(Cl)cc1	RGS7-Gao 195[activator] | RGS4-Gao HTS 117 | Avidin counter inactive | RGS8-Gao confirm inactive | RGS7-Gao single inactive | RGS16-Gao single inactive | RGS4-Gao confirm inactive | RGS19-Gao conf inactive
CCOc1cc(N2CCOCC2)c(OCC)cc1NC(=O)c1ccc(OC(C)C)cc1	none
CCCn1c(SCC(=O)Nc2ccccc2Oc2ccccc2)n[nH]c1=O	RGS16-Gao HTS -27.9 | RGS4-Gao HTS 77.9 | Avidin counter inactive | RGS8-Gao confirm inactive | RGS7-Gao single inactive | RGS16-Gao single inactive | RGS4-Gao confirm inactive | RGS19-Gao conf inactive
Cc1nc2ccccc2nc1OCC(=O)Nc1cc(C(F)(F)F)ccc1N1CCOCC1	none
COC(=O)c1[nH]c(C)c(/C(O)=C2\C(=O)C(=O)N(CCN3CCOCC3)C2c2ccco2)c1C (configuration not stated)	RGS7-Gao inconclusive (no result: ABCG2 inh, ABCB1 inh)
COc1ccc(-c2[nH]ncc2CN2CCC(N3CCSCC3)CC2)cc1F	none
O=C(C(Cc1ccccc1)n1cccc1)N1CCN(Cc2ccccc2)CC1 (configuration not stated)	RGS8-Gao reg 144[activator] | RGS4-Gao HTS 113 | Avidin counter inactive | RGS8-Gao confirm inactive | RGS7-Gao single inactive | RGS16-Gao single inactive | RGS4-Gao confirm inactive | RGS19-Gao conf inactive
Cc1ccc(C(=O)N(CC#N)CC#N)cc1C	none
COc1cc(OC)cc(-c2n[nH]c(=S)n2-c2ccc3c(c2)OCO3)c1	RGS16-Gao HTS 21 | RGS4-Gao HTS 101 | Avidin counter inactive | RGS8-Gao confirm inactive | RGS7-Gao single inactive | RGS16-Gao single inactive | RGS4-Gao confirm inactive | RGS19-Gao conf inactive
Cc1ccc(N(C(=O)Cc2cccs2)C(C(=O)NC2CCCCC2)c2ccccn2)cc1C (configuration not stated)	none
COc1ccc(NC(=S)Nc2ccccc2)c(OC)c1	none
Cc1cc(C)c(NC(=O)CO/N=C2\CCCc3nonc32)c(C)c1	none
C/C(=N/NC(=O)c1cc(-c2ccc(Br)s2)[nH]n1)c1ccco1	none
NN/C(=C\[N+](=O)[O-])Nc1ccc(Cl)cc1	none
O=C(Cn1cncn1)N/N=C/c1cccc(Cl)c1	RGS7-Gao inconclusive (no result: ABCG2 inh, ABCB1 inh)
COc1ccc(Br)cc1S(=O)(=O)n1ccnc1C	none
O=C(CSc1nn(-c2ccc(F)cc2)c(=S)s1)NC(=O)NCc1ccco1	RGS16-Gao HTS 19 | RGS4-Gao HTS 74 | Avidin counter inactive | RGS8-Gao confirm inactive | RGS7-Gao single inactive | RGS16-Gao single inactive | RGS4-Gao confirm inactive | RGS19-Gao conf inactive
O=C(O)C[C@@H]1C(=O)O[C@@H]2C(COC(=O)c3cc(O)c(O)c(O)c3)O[C@@H](OC(=O)c3cc(O)c(O)c(O)c3)[C@@H](OC(=O)c3cc(O)c(O)c4c3[C@H]1[C@H](O)C(=O)O4)[C@H]2OC(=O)c1cc(O)c(O)c(O)c1 (some centres not stated)	RGS8-Gao reg 38, RGS7-Gao inconclusive, RGS4-Gao reg 2.5 (no result: ABCG2 inh, ABCB1 inh) | Avidin counter inactive | RGS8-Gao confirm 39 | RGS7-Gao single -12 | RGS16-Gao single 39 | RGS4-Gao confirm -0.5 | RGS19-Gao conf 42
Clc1ccc(-n2nnc(-c3cccnc3)n2)cc1Cl	RGS8-Gao reg 53, RGS7-Gao 43, RGS4-Gao reg 47 | Avidin counter inactive | RGS8-Gao confirm inactive | RGS7-Gao single inactive | RGS16-Gao single inactive | RGS4-Gao confirm inactive | RGS19-Gao conf inactive
Cn1c(-c2cccc(Br)c2)cnc1NCc1cccnc1	none
CC(=O)CC1=NC(C)(C)Cc2ccccc21	RGS16-Gao HTS 16, RGS8-Gao reg 18, RGS7-Gao 24, RGS4-Gao reg 29 | Avidin counter inactive | RGS8-Gao confirm inactive | RGS7-Gao single inactive | RGS16-Gao single inactive | RGS4-Gao confirm inactive | RGS19-Gao conf inactive
CCOC(=O)N1CCN(C(=O)c2c(N)no[n+]2[O-])CC1	none
CCCc1nc2c(o1)CC(CC(C)SCC)CC2=O (configuration not stated)	RGS16-Gao HTS -7.1, RGS8-Gao reg 7.4, RGS7-Gao -1.3, RGS4-Gao reg -7.5 | Avidin counter inactive | RGS8-Gao confirm inactive | RGS7-Gao single inactive | RGS16-Gao single inactive | RGS4-Gao confirm inactive | RGS19-Gao conf inactive
CCCN1CNC(=S)N(c2ccccc2OC)C1	none
COC(=O)c1sccc1NC(=O)c1cc(C)on1	none (no result: RGS16-Gao HTS) | Avidin counter inactive | RGS8-Gao confirm inactive | RGS7-Gao single inactive | RGS16-Gao single inactive | RGS4-Gao confirm inactive | RGS19-Gao conf inactive
Cc1ccc(S(=O)(=O)NC(C)(C)CSc2nncn2C)cc1	none
CN(C)C(C)(C)/C=C/C(O)(c1ccccc1)c1ccccc1	RGS7-Gao inconclusive (no result: ABCG2 inh, ABCB1 inh)
COc1ccc(NS(=O)(=O)c2cc([N+](=O)[O-])ccc2N/N=C\c2c(C)[nH]c3ccccc23)cc1	RGS4-Gao reg 150.7[activator] | Avidin counter inactive | RGS8-Gao confirm inactive | RGS7-Gao single 158.9[activator] | RGS16-Gao single inactive | RGS4-Gao confirm 128.4[activator] | RGS19-Gao conf 199.2[activator]

Source: PubChem BioAssay (NMMLSC)
